# IDH1 mut inh = IDH1 R132H (human) inhibition; O75874; IDH1 R132H reductase, diaphorase/resazurin fluorescence, 60 min; inhibition, % at 10 µM; 70,000 tested, 0.18% active; in the data active = inhibition above about 34%; inconclusive = no clear call, values can overlap the other calls; inactive = below about 11%;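 note: 0% = DMSO and 100% = no enzyme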
# GASC1 inh = blocks human GASC-1 (KDM4C) demethylase activity | AID 720574 | inhibition, % at 12.5 µM | GST-KDM4C 2-372, H3K9me3 peptide, LANCE TR-FRET | Q9H3R0 | 96,000 tested, 0.15% active;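 active = mean replicate inhibition above about 25%, with at least 55% of replicates also reaching it, limit read from the data, passing the limit was not always enough; inconclusive = only one of those two conditions met; inactive = neither condition met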
# Target sequence (Q9H3R0 2-372 limits assumed): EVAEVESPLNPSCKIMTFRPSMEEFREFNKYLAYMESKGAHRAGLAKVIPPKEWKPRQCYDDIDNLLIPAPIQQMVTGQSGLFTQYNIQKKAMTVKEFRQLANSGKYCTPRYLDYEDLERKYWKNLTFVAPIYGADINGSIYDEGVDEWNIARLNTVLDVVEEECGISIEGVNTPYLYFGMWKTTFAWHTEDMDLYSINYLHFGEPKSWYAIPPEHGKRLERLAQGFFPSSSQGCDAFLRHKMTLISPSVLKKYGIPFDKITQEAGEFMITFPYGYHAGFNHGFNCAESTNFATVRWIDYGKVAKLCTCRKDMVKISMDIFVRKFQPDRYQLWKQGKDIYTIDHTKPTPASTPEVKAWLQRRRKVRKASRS
#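 System: N-terminal GST-fused human GASC-1 (KDM4C) fragment, residues 2-372 / Amount: 10 nM GST-KDM4C in enzyme reaction / Also added: H3K9me3 peptide with Fe(II)/2OG / Times: 30 min demethylation and 1 h detection at room temperature / Signal: LANCE TR-FRET / Read-out basis: Fall in 671/618 emission ratio as inhibition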
# Pf Dd2 growth = P. falciparum Dd2 growth inhibition; SYBR Green, 72 h; active compounds read low; activity change, % at 10 µM; 94,000 tested, 2.3% active; in the data active = activity change below about -80%; inconclusive = no clear call, values can overlap the other calls
# T cruzi growth-1 = inhibitors of T. cruzi proliferation; AID 624255; 77,000 tested, 5.9% active; T. cruzi beta-gal in NIH3T3, GalScreen luminescence, 90 h; inhibition, % at 8.34 µM;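 active = mean inhibition above about 93%, with at least 55% of replicates each passing it, limit read from the data, passing the limit was not always enough; inconclusive = only one of those two conditions holds; inactive = neither condition holds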
# T cruzi growth-2 = Trypanosoma cruzi proliferation inhibition; shares compounds with T cruzi growth-1; T. cruzi beta-gal in NIH3T3, GalScreen luminescence, 90 h; inhibition, % at 8.35 µM; 5,600 tested, 72% active; AID 651739;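 active = mean replicate inhibition above about 95% and at least 55% of replicates individually reaching it, limit read from the data; inconclusive = only one of the two criteria is met; inactive = neither criterion is met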
# T cruzi growth-3 = Trypanosoma cruzi proliferation inhibition | T. cruzi beta-gal in NIH3T3, GalScreen luminescence, 90 h | shares compounds with T cruzi growth-1 | inhibition, % at 2.09 µM | 5,600 tested, 21% active;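 active = mean inhibition above about 95%, with at least 55% of replicates also reaching it, limit read from the data; inconclusive = meets just one of the two conditions; inactive = meets neither condition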;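 note: plate controls were neutral control median for no effect and positive control median for full effect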
# 3T3 cytotox = cytotoxicity in mouse NIH/3T3 fibroblasts; shares compounds with T cruzi growth-1; NIH/3T3 viability, CellTiter-Glo ATP luminescence, 90 h; cytotoxicity (signal decrease), % at 8.35 µM; 5,600 tested, 14% active; AID 651742;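 active = mean signal decrease across replicates above about 35% based on untreated-well scatter, with enough replicates individually passing, limit read from the data; inconclusive = no rule stated though some were filed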;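 note: 0% = median of neutral control wells and 100% = median of positive control wells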
# 3T3 cytotox 2 = NIH/3T3 (mouse) viability loss; shares compounds with T cruzi growth-1; NIH/3T3 viability, CellTiter-Glo ATP luminescence, 90 h; inhibition, % at 24.9 µM; 5,600 tested, 56% active; AID 651744;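 active = mean loss of cell viability signal at or above a set limit, and enough replicates individually reaching it; inconclusive = meets only the mean limit or only the replicate share; inactive = meets neither condition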;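 note: 0% = median of neutral control wells and 100% = median of positive control wells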
# * hit, by the source's call; u = inconclusive; x = no result given. Only some compounds are listed: those with a hit (about 5.9% of all), similar ones and a draw of the others.
SMILES,IDH1 mut inh,GASC1 inh,Pf Dd2 growth,T cruzi growth-1,T cruzi growth-2,T cruzi growth-3,3T3 cytotox,3T3 cytotox 2
COc1ccc(S(=O)(=O)N(C)C[C@@H]2Oc3ncc(-c4ccccc4)cc3C(=O)N([C@H](C)CO)C[C@@H]2C)cc1,0,2,-28,56,x,x,x,x
CC(C)CC#Cc1ccc([C@H]2[C@@H](CO)N3C(=O)CN(S(=O)(=O)c4cccc(F)c4)C[C@H]23)cc1,x,1,-69,x,x,x,x,x
COc1cccc(-c2ccc3c(c2)O[C@H](CN(C)C(=O)C2CCC2)[C@H](C)CN([C@H](C)CO)S3(=O)=O)c1,0,-4,-14,69,x,x,x,x
C[C@H](CO)N1C[C@H](C)[C@H](CN(C)S(=O)(=O)c2ccc(F)cc2)Oc2cc(C#Cc3ccc(F)cc3)ccc2S1(=O)=O,x,-1,-72,111*,100*,106*,5,17
C[C@@H]1CN([C@H](C)CO)S(=O)(=O)c2ccc(C3=CCCCC3)cc2O[C@H]1CN(C)C(=O)C1CCCCC1,x,9,-54,109*,105*,56,27,105*
C[C@H]1CN([C@@H](C)CO)C(=O)c2cc(C#CC3(O)CCCC3)cnc2O[C@@H]1CN(C)C,-2,-2,-2,36,x,x,x,x
O=C(C[C@@H]1CC[C@H]2[C@@H](COC[C@H](O)CN2Cc2ccc(Oc3ccccc3)cc2)O1)N1CCOCC1,x,3,-5,-2,x,x,x,x
C[C@H]1CCCCO[C@H](CN(C)C(=O)Nc2cccc3ccccc23)[C@@H](C)CN([C@@H](C)CO)C(=O)c2cc(NC(=O)Nc3ccccc3)ccc2O1,x,0,-9,u,106*,113*,1,-9
C[C@@H]1CN([C@H](C)CO)C(=O)c2cc(NC(=O)c3ccccc3)ccc2O[C@@H](C)CCCCO[C@@H]1CN(C)Cc1ccccc1,1,1,-66,u,108*,62,-6,35*
CN1c2ccc(C#Cc3cccnc3)cc2[C@@H]2[C@@H](CCN2C(=O)C2CCCCC2)[C@H]1CO,x,1,-42,119*,110*,57,41*,42*
C[C@@H]1CN([C@@H](C)CO)S(=O)(=O)c2ccc(C#Cc3ccncc3)cc2O[C@@H]1CN(C)S(=O)(=O)c1ccc(F)cc1,3,-5,-83*,114*,u,51,34*,44*
CCS(=O)(=O)N1CCCCN2[C@H](CO)[C@H](c3ccc(-c4ccccc4F)cc3)[C@H]2C1,x,-3,-33,100*,96*,55,9,61*
C[C@H](CO)N1C[C@H](C)[C@H](CN(C)S(=O)(=O)c2cccs2)Oc2ncc(-c3cccc(C(F)(F)F)c3)cc2C1=O,10,0,-1,106*,103*,45,30,27*
C[C@H]1CCCCO[C@H](CN(C)Cc2ccc3c(c2)OCO3)[C@@H](C)CN([C@@H](C)CO)C(=O)c2cc(NC(=O)Nc3ccc(F)cc3)ccc2O1,2,0,-75,109*,102*,99*,28,104*
Cc1ccc(S(=O)(=O)Nc2ccc3c(c2)C(=O)N([C@@H](C)CO)C[C@@H](C)[C@@H](CN(C)S(=O)(=O)c2ccc(Cl)cc2)OCCCC[C@H](C)O3)cc1,0,0,-86*,133*,107*,109*,-36,2
C[C@@H]1CCCCO[C@H](CN(C)S(=O)(=O)c2ccc(Cl)cc2)[C@@H](C)CN([C@@H](C)CO)C(=O)c2cc(NS(=O)(=O)c3ccc(Cl)cc3)ccc2O1,1,0,-69,x,x,x,x,x
CC(C)C#Cc1ccc([C@@H]2[C@@H](CO)N3CCCCN(C(=O)NC(C)C)C[C@@H]23)cc1,x,0,13,77,x,x,x,x
C[C@@H]1CN([C@@H](C)CO)C(=O)c2cc(C#CCN(C)C)cnc2O[C@@H]1CN(C)Cc1ccc(-c2ccccc2)cc1,x,8,x,112*,110*,107*,47*,105*
C[C@H](CO)N1C[C@H](C)[C@H](CN(C)C(=O)Nc2ccc(N3CCCCC3)cc2)OCc2cnnn2CCCC1=O,-6,-1,-6,-24,x,x,x,x
COCC(=O)N1CCCCN2[C@H](CO)[C@@H](c3ccc(C#Cc4ccc(OC)cc4)cc3)[C@@H]2C1,x,0,-14,108*,u,6,17,86*
N#C[C@H]1[C@@H](c2ccc(C#Cc3ccccc3F)cc2)[C@H](CO)N1C(=O)C1CC1,x,-2,-35,95,x,x,x,x
C[C@@H]1CCCCO[C@H](CN(C)C(=O)Nc2ccccc2)[C@H](C)CN([C@H](C)CO)C(=O)c2cc(NC(=O)Cc3ccccc3)ccc2O1,0,0,-68,29,x,x,x,x
CC(C)NC(=O)Nc1cccc2c1O[C@@H](CN(C)Cc1ccc(C(=O)Nc3ccccc3N)cc1)[C@@H](C)CN([C@@H](C)CO)C2=O,0,1,-20,x,x,x,x,x
CC(C)NC(=O)N(C)C[C@H]1OCCCC[C@@H](C)Oc2ccc(NC(=O)NC3CCCCC3)cc2C(=O)N([C@@H](C)CO)C[C@H]1C,5,0,-8,-11,x,x,x,x
C[C@@H]1CN([C@@H](C)CO)C(=O)c2cc(NC(=O)C3CCCCC3)ccc2O[C@@H](C)CCCCO[C@H]1CN(C)Cc1ccccc1,x,0,-63,109*,108*,85,-18,45*
SMILES,IDH1 mut inh,GASC1 inh,Pf Dd2 growth,T cruzi growth-1,T cruzi growth-2,T cruzi growth-3,3T3 cytotox,3T3 cytotox 2
COc1ccc(S(=O)(=O)Nc2ccc3c(c2)CC(=O)N([C@H](C)CO)C[C@@H](C)[C@@H](CN(C)Cc2ccccc2)O3)cc1,0,-1,-9,87,x,x,x,x
N#C[C@@H]1[C@@H](c2ccc(C3=CCCCC3)cc2)[C@H](CO)N1C(=O)NC1CCCCC1,x,-1,-28,98*,103*,67,-10,87*
CC(C)NC(=O)Nc1ccc2c(c1)C(=O)N([C@H](C)CO)C[C@H](C)[C@@H](CN(C)C(=O)CCC(F)(F)F)OCCCC[C@H](C)O2,3,0,12,61,x,x,x,x
CN(C)C(=O)c1cccc(-c2ccc3c(c2)[C@H]2[C@H](CCN2C(=O)C2CCOCC2)[C@@H](CO)N3)c1,x,0,7,u,99*,31,-39,-9
CO[C@H]1CN(C)C(=O)c2cc(NC(=O)NC(C)C)ccc2OC[C@@H](C)N(Cc2ccccn2)C[C@@H]1C,0,-2,17,-12,x,x,x,x
C[C@H](CO)N1C[C@H](C)[C@H](CN(C)C)Oc2cc(-c3ccccc3F)ccc2S1(=O)=O,-2,7,-6,u,19,9,6,50*
CCN1[C@H](C(=O)N[C@@H](C)c2ccccc2)[C@@H](CO)[C@@H]2Cn3c(ccc(-c4cccc(F)c4)c3=O)[C@@H]21,x,7,-3,84,x,x,x,x
